These results are taken from ChEMBL document CHEMBL3763107, “Anti-inflammatory neolignans from the roots of Magnolia officinalis” (Bioorg Med Chem, 2016).

Structures are written as SMILES. The source made the active and inactive calls. The rule behind the calls is not given here.

Holding throughout (assay type): functional, cell-based
Assay [1] concerns Neutrophil. As to the kind of experiment: (§1) Antiinflammatory activity in human neutrophils assessed as inhibition of FMLP/CB-induced superoxide anion generation by measuring superoxide dismutase-inhibitable reduction of ferricytochrome c by spectrophotometric analysis. In short, it runs like this: (§2)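 Dextran/Ficoll-purified human neutrophils (6 × 10^5 cells/mL) with ferricytochrome c and 1 mM Ca2+, 2 min at 37 °C. Primed with 1 µg/mL cytochalasin B, then 100 nM FMLP. A550 monitored continuously with stirring. Superoxide taken as the SOD (100 U/mL)-inhibitable reduction using ε 21.1/mM/10 mm. IC50 from mean of n = 3.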

Assay [2] is described as follows: as §1. The settings on record: Neutrophil. The procedure, abridged:
as §2

Assay [3] has as its system Neutrophil. As to the kind of experiment: (§3) Antiinflammatory activity in human neutrophils assessed as inhibition of FMLP/CB-induced elastase release using MeO-Suc-Ala-Ala-Pro-Val-p-nitroanilide as substrate incubated for 5 mins by spectrophotometric analysis. In short, it runs like this:
(§4)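 Neutrophils from healthy donor blood, isolated by dextran sedimentation, Ficoll gradient and hypotonic lysis, kept in Ca2+-free HBSS pH 7.4 at 4 °C. Cells at 6 × 10^5/mL with 100 µM substrate, 2 min at 37 °C, then drug or 0.1% DMSO vehicle for 5 min. Activated with 100 nM FMLP + 0.5 µg/mL CB. A405 followed continuously; % of drug-free activated control; IC50 from mean of n = 3.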

Assay [4] can be described thus: as §3. The settings on record: Neutrophil. The procedure, abridged:
as §4

In assay [5] the test system is Neutrophil. As to the kind of experiment: Induction of superoxide anion generation in human neutrophils by spectrophotometric analysis.
For assay [6], the system named is Neutrophil. As to the kind of experiment: Induction of ferricytochrome c reduction in human neutrophils by spectrophotometric analysis.
Assay [7] concerns Neutrophil. As to the kind of experiment: Induction of FMLP/CB-mediated superoxide anion generation in human neutrophils by measuring superoxide dismutase-inhibitable reduction of ferricytochrome c by spectrophotometric analysis.

By IC50 is commonly meant the concentration that gives 50% inhibition. As to `C=CCc1ccc(Oc2cc(CC=C)c3c(c2O)O[C@@]2(C)CC[C@@H](C(C)C)[C@@H]3C2)cc1`, the inhibition result with Neutrophil [1] and in the assay with Neutrophil [3] was “Dose-dependent effect” throughout. In addition, the values for the IC50 in assay [2] and in assay [4] were 3.54 µM and 3.67 µM, respectively.

Take `C=CCc1ccc(O)c(-c2cc(CC=C)cc(C=O)c2O)c1`: the inhibition entry with Neutrophil [3] is “Dose-dependent effect”. For the same compound, in assay [4], the IC50 was found to be 0.63 µM. The result with Neutrophil [5] was Active.

Take `C=CCc1ccc(O)c(-c2cc(CC=C)cc([C@H]3C[C@](C)(O)CC[C@@H]3C(C)C)c2O)c1`: the inhibition result in the assay on Neutrophil [1] and with Neutrophil [3] was “Dose-dependent effect” throughout. The IC50 in assay [2] came to 8.16 µM; in assay [4], 3.56 µM.

Take `C=CCc1ccc(O)c(-c2ccc(OC)c(CC=C)c2)c1` [METHYLHONOKIOL]: the inhibition entry in the assay on Neutrophil [1] and in the assay with Neutrophil [3] was “Dose-dependent effect” each time. In addition, the values for the 50% inhibitory concentration (IC50) in assay [2] and in assay [4] were 14.3 µM and 8.18 µM, respectively.

In the case of `C=CCc1ccc(O)c(-c2cc(CC=C)cc([C@H]3C[C@@](C)(O)CC[C@@H]3C(C)C)c2O)c1`, the inhibition result with Neutrophil [1] and in the assay on Neutrophil [3] was “Dose-dependent effect” throughout. The IC50 in assay [2] came to 4.21 µM; in assay [4], 2.16 µM.

With `C=CCc1ccc(O)c(-c2cc(CC=C)cc([C@@H]3[C@@H](C(C)C)CC[C@@](C)(O)[C@@H]3O)c2O)c1`, the inhibition result with Neutrophil [1] and with Neutrophil [3] was “Dose-dependent effect” throughout. For the same compound, the half-inhibitory concentration (IC50) in assay [2] amounted to 15.1 µM; in assay [4], 10.7 µM.

Regarding `C=CCc1ccc(O)c(-c2cc(CC=C)cc([C@@H]3C=C(C)CC[C@H]3C(C)C)c2O)c1`, the inhibition result in the assay on Neutrophil [1] and in the assay with Neutrophil [3] was “Dose-dependent effect” throughout. Moreover, the IC50 was 10.8 µM in assay [2] and 14.8 µM in assay [4].

Consider `C=CCc1ccc(O)c(-c2cc(CC=C)cc(OC)c2O)c1`, for which the inhibition result with Neutrophil [1] and in the assay with Neutrophil [3] was “Dose-dependent effect” throughout. The IC50 was determined as 5.48 µM in assay [2] and 3.39 µM in assay [4].

Turning to `C=CCc1ccc(O)c(-c2ccc(O)c(OC)c2)c1`, the inhibition result in the assay on Neutrophil [1] and with Neutrophil [3] was “Dose-dependent effect” in each case. The IC50 came out at 7.89 µM in assay [2] and 18.2 µM in assay [4].

On to `C=CCc1ccc(O)c(-c2cc(CC=C)cc3c2O[C@@H]2[C@H]3[C@@H](C(C)C)CC[C@@]2(C)O)c1`, for which the inhibition entry in the assay on Neutrophil [1] and in the assay on Neutrophil [3] was “Dose-dependent effect” each time. For the same compound, the IC50 in assay [2] amounted to 4.17 µM; in assay [4], 2.59 µM.

As to `C=CCc1ccc(Oc2cc(CC=C)cc(O)c2O)cc1` [OBOVATOR], in the assay on Neutrophil [6], the outcome was Active. Moreover, the inhibition result in the assay on Neutrophil [3] is “Dose-dependent effect”. In addition, the 50% inhibitory concentration (IC50) in assay [4] turned out to be 3.3 µM.

As to `C=CCc1ccc(O)c(-c2ccc(O[C@@H]3CCc4cc(CC=C)cc(-c5cc(CC=C)ccc5O)c4O3)cc2O)c1`, the inhibition entry with Neutrophil [1] and with Neutrophil [3] was “Dose-dependent effect” throughout. For the same compound, the IC50 was 19.3 µM in assay [2] and 3.81 µM in assay [4].

In the case of `CNC(=O)c1cc(Oc2ccc(NC(=O)Nc3ccc(Cl)c(C(F)(F)F)c3)cc2)ccn1` [SORAFENIB], the IC50 in assay [2] turned out to be 3.2 µM; in assay [4], 2 µM.

For the compound `C=CCc1ccc(O)c(-c2cc(O[C@H]3CCc4cc(CC=C)cc(-c5cc(CC=C)ccc5O)c4O3)ccc2O)c1`, the inhibition entry with Neutrophil [3] is “Dose-dependent effect”. Also, the half-inhibitory concentration (IC50) in assay [4] is 2.25 µM. Moreover, in the assay with Neutrophil [7], the result was Active.
